From ChEMBL document CHEMBL1124258, “(Imidazo[1,2-a]pyrimidin-2-yl)phenylmethanones and related compounds as potential nonsedative anxiolytics” (J Med Chem, 1988)

What was measured:
[1] = biological target: GABA-A receptor; anion channel; experiment: Inhibition of 0.6 nM [3H]flunitrazepam binding to GABA-A central benzodiazepine receptor of rat forebrain membrane
Method in brief: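 Rat forebrain membranes with [3H]flunitrazepam at 0.6 nM, modified Squires–Braestrup method. IC50 (nM) read from displacement curves of at least four concentrations, each in triplicate.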

[2] = species on record: Rattus norvegicus; experiment: Minimum Effective Dose (MED) was measured using Food-Conflict test in rats; assay type: functional; conditions: read-out: MED
Method in brief: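 Male Lister rats on alternating schedule: five 4-min FI30 unpunished and 3-min FR5 punished components (food-motivated). Oral dosing, first at 50 mg/kg in four rats, then at decreasing doses if active until the minimum effective dose was reached.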

[3] = species on record: Mus musculus; experiment: Sedative/muscle relaxant effect in mice by using Rotating-Drum test; assay type: functional
Method in brief: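 Male CD-1 mice were placed on a rotating drum (3 cm diameter, 16 rev/min) 1 h after dosing. Mean time on the drum for groups of 10 was expressed as a percentage of the control group mean.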

[4] = test system: Mus musculus; experiment: Anticonvulsant activity in CD-1 mice with 120 mg/kg of leptazol; assay type: functional
Method in brief: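 Male CD-1 mice challenged with leptazol at 120 mg/kg, following Everett and Richards. ED50 (mg/kg po) with 95% confidence limits by Litchfield–Wilcoxon where the doses allowed.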

[5] = species on record: Rattus norvegicus; experiment: Minimum Effective Dose(MED was measured by using Licking-Conflict test in rats; assay type: functional; conditions: read-out: MED
Method in brief: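 Rats trained to stable suppression of drinking at tone onset. Each session had 1 min unpunished drinking, then a tone lasting through a 3-min punished period.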

[6] = species on record: Mus musculus; experiment: Muscle relaxation in mice by using Pull-Up test; assay type: functional

Compound	IC50 [1] [µM]	minimal effective dose [2] [mg/kg]	ED50 [3] [mg/kg]	ED50 [4] [mg/kg]	minimal effective dose [5] [mg/kg]	ED50 [6] [mg/kg]
CCCc1ccc2c(c1)c(OC)cc1nc(C(=O)c3ccccc3)cn12	0.016	2				
COc1cc2nc(C(=O)c3ccc(Cl)cc3)cn2c2ccccc12	0.096	> 50				
COc1nc2nc(C(=O)c3ccccc3)cn2c2c1CSCC2	0.185	20				
O=C(OCc1ccccc1)c1cn2c(n1)sc1ccccc12	0.05					
CCc1cn2cc(C(=O)c3ccccc3)nc2nc1OC	1.5	5				
CC(C)OC(=O)c1cn2c(n1)sc1ccccc12	0.16					
CCCC(=O)c1cn2c(cc(OC)c3cc(CC)ccc32)n1	0.535	20				
COc1cc(C)n2cc(C(=O)c3ccccc3)nc2n1	0.8	5				
CCc1cc(OC)nc2nc(C(=O)c3ccccc3)cn12	0.295	2				
O=C(c1ccccc1)c1cn2c(n1)sc1ccccc12	0.085					
COc1nc2nc(C(=O)c3ccccc3)cn2c(C)c1CC1CC1	0.03	10				
CCc1ccc2c(c1)c(OC)c(CC)c1nc(C(=O)c3ccccc3)cn12	0.135	20				
CCOc1nc2nc(C(=O)c3ccccc3)cn2c2c1CCCC2	2	> 50				
CCOC(=O)c1cn2c(n1)sc1cc(CC)ccc12	4					
C=CCc1c(SC)nc2nc(C(=O)c3ccccc3)cn2c1C	0.008	5				
CCCCc1ccc2c(c1)c(OC)cc1nc(C(=O)c3ccccc3)cn12	0.025	10				
CCCCc1cc(OC)nc2nc(C(=O)c3ccccc3)cn12	0.34	10				
COC(=O)c1cn2c(n1)sc1ccccc12	0.06					
CCCc1cc(OC)nc2nc(C(=O)c3ccccc3)cn12	0.535	1				
CC1(C)COC(c2cn3c(n2)sc2ccccc23)=N1	> 10					
COc1nc2nc(C(=O)c3ccccc3)cn2c2c1CSC2	0.43	> 50				
CCOc1nc2nc(C(=O)c3ccccc3)cn2c2c1CCCCC2	4	5				
COc1cc2nc(C(=O)c3cccs3)cn2c2ccccc12	0.024	> 50				

Compound	IC50 [1] [µM]	minimal effective dose [2] [mg/kg]	ED50 [3] [mg/kg]	ED50 [4] [mg/kg]	minimal effective dose [5] [mg/kg]	ED50 [6] [mg/kg]
O=C(Nc1cccc(Cl)c1)c1cn2c(n1)sc1ccccc12	> 10					
COc1ccc(C(=O)c2cn3c(cc(OC)c4ccccc43)n2)cc1	0.037	> 50				
CCSc1nc2nc(C(=O)c3ccccc3)cn2c2c1CCC2	1.85	50				
C=CCc1c(OC)nc2nc(C(=O)c3ccccc3)cn2c1C	0.045	5	100	54	10	
C=CCc1c(OC)nc2nc(C(=O)c3ccccc3)cn2c1CC	0.042	10				
COc1cc2nc(C(=O)c3ccccc3)cn2c2cc(C)c(C)cc12	0.1	5				
CSc1nc2nc(C(=O)c3ccccc3)cn2c2c1CSCC2	0.024	50				
O=C(OC1CCCCC1)c1cn2c(n1)sc1ccccc12	7.1					
CNC1=Nc2ccc(Cl)cc2C(c2ccccc2)=[N+]([O-])C1 [CHLORDIAZEPOXIDE]		5	6.8	1.9	2	16
CCCc1cc(SC)nc2nc(C(=O)c3ccccc3)cn12	0.089	10				
CCOC(=O)N1Cc2c(OC)nc3nc(C(=O)c4ccccc4)cn3c2C1	10	50				
CCc1c(SC)nc2nc(C(=O)c3ccccc3)cn2c1C	0.012	2	100	12.5	2	200
CCCCc1c(OC)nc2nc(C(=O)c3ccccc3)cn2c1C	0.042	2				
CCOc1nc2nc(C(=O)c3ccccc3)cn2c2c1CSCC2	> 10	> 50				
COc1cc2nc(C(=O)c3ccccc3)cn2c2ccc(C(C)C)cc12	0.01	5				
CCOC(=O)Cc1cn2c(n1)sc1ccccc12	> 0.01					
CSc1nc2nc(C(=O)c3ccccc3)cn2c2c1CCC2	0.035	2				
CSc1cc(C)n2cc(C(=O)c3ccccc3)nc2n1	0.19	5				
CCCc1c(SC)nc2nc(C(=O)c3ccccc3)cn2c1CC	0.047	10				
CCc1ccc2c(c1)sc1nc(C(=O)c3ccccc3)cn12	0.74					
CCC(=O)c1cn2c(cc(OC)c3cc(CC)ccc32)n1	0.135	10				
CCc1ccc2c(c1)c(OC)c(C)c1nc(C(=O)c3ccccc3)cn12	0.007	2				
COc1cc2nc(C(=O)c3ccccc3)cn2c2ccccc12	0.057	5				

Compound	IC50 [1] [µM]	minimal effective dose [2] [mg/kg]	ED50 [3] [mg/kg]	ED50 [4] [mg/kg]	minimal effective dose [5] [mg/kg]	ED50 [6] [mg/kg]
O=C(O)c1cn2c(n1)sc1ccccc12	> 0.01					
COc1nc2nc(C(=O)c3ccccc3)cn2c2c1CCCCC2	0.125	10				
CCCc1c(OC)nc2nc(C(=O)c3ccccc3)cn2c1C	0.085	5	100	200	5	100
CCc1c(OC)nc2nc(C(=O)c3ccccc3)cn2c1CC	0.107	2				
COc1nc2nc(C(=O)c3ccccc3)cn2c(C)c1OC	1	5				
CCc1ccc2c(c1)c(OC)cc1nc(C(=O)c3ccccn3)cn12	0.009	5				
CSc1nc2nc(C(=O)c3ccccc3)cn2c2c1CCCC2	0.009	10				
COc1cc2nc(C(=O)c3ccccc3)cn2c2ccc(F)cc12	0.02	10				
COc1nc2nc(C(=O)c3ccccc3)cn2c2c1CCCC2	0.061	5	200	100	5	500
COc1cc2nc(C(=O)c3ccc(C)cc3)cn2c2ccccc12	0.019	> 50				
CCCOC(=O)c1cn2c(n1)sc1ccccc12	0.47					
COc1nc2nc(C(=O)c3ccccc3)cn2c2c1CCC(C)C2 (stereo not given)	0.135	10				
CCc1ccc2c(c1)c(OC)cc1nc(C(=O)c3ccccc3)cn12	0.014	5	22.5	3.2	2	640
CCc1ccc2c(c1)c(OC)cc1nc(C(C)=O)cn12	1.3	20				
COc1cc2nc(C(=O)c3ccccc3)cn2c2ccc(C)cc12	0.021	5				
CCc1c(OC)nc2nc(C(=O)c3ccccc3)cn2c1C [DIVAPLON]	0.056	2	200	21	2	200
CCCc1c(OC)nc2nc(C(=O)c3ccccc3)cn2c1CC	0.034	10				
CSc1nc2nc(C(=O)c3ccccc3)cn2c2c1CCC(C)C2 (stereo not given)	0.076	50				
O=C(Nc1nccs1)c1cn2c(n1)sc1ccccc12	> 0.01					
CCCCc1c(OC)nc2nc(C(=O)c3ccccc3)cn2c1CC	0.034	10				
CCOc1nc2nc(C(=O)c3ccccc3)cn2c2c1CCC2	> 10	50				
COc1nc2nc(C(=O)c3ccccc3)cn2c2c1CCC2	0.2	20				
CCOC(=O)c1cn2c(n1)sc1ccccc12	0.12					
